Assay results as given in ChEMBL document CHEMBL1134439, “Radioiodinated styrylbenzenes and thioflavins as probes for amyloid aggregates” (J Med Chem, 2001).
pKi: −log10 of the molar value.

Key:
[1] = test system: Mus musculus; assay: Biodistribution was measured in mice spleen 30 minutes after intravenous injection of [125I]-labeled styrylbenzene.; type: ADME, organism-based; conditions: in vivo, 0.5 h
How it was run: (§1)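 ICR mice (2-3 months old, 20-30 g) under ether anesthesia; 0.15 mL saline containing 5-10 µCi ¹²⁵I tracer injected into tail vein. Sacrifice by cardiac excision at set times; organs removed, weighed, γ-counted. Expressed as % dose per organ versus diluted aliquots of injectate. Mean of three or four mice ± SD.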

[2] = test system: Mus musculus; assay: Biodistribution was measured in mice lung 30 minutes after intravenous injection of [125I]-labeled styrylbenzene.; type: ADME, organism-based; conditions: in vivo, 0.5 h
How it was run: (§2)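 ICR mice (2-3 months old, 20-30 g) under ether anesthesia received 5-10 µCi ¹²⁵I tracer in 0.15 mL saline by tail-vein injection. Animals were killed by cardiac excision at set times post-injection. Organs were removed, weighed and γ-counted. Values are % dose per organ against diluted injectate aliquots, taking blood and muscle as 7% and 40% of body weight. Mean of 3-4 mice ± SD.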

[3] = test system: Mus musculus; assay: Biodistribution was measured in mice muscle 6 hours after intravenous injection of [125I]-labeled styrylbenzene.; type: ADME, organism-based, Muscle tissue; conditions: in vivo; how it was run: as §2
[4] = test system: Mus musculus; assay: Biodistribution was measured in mice muscle 60 minutes after intravenous injection of [125I]-labeled styrylbenzene.; type: ADME, organism-based, Muscle tissue; conditions: in vivo, 1 h; how it was run: as §2
[5] = test system: Mus musculus; assay: Biodistribution was measured in mice lung 6 hours after intravenous injection of [125I]-labeled styrylbenzene.; type: ADME, organism-based; conditions: in vivo, in the assay text read “thioflavin” for “styrylbenzene”; how it was run: as §2
[6] = test system: Mus musculus; assay: Biodistribution was measured in mice brain 6 hours after intravenous injection of [125I]-labeled styrylbenzene; type: ADME, organism-based; conditions: in vivo; how it was run: as §2
[7] = test system: Mus musculus; assay: Biodistribution was measured in mice brain 30 minutes after intravenous injection of [125I]-labeled styrylbenzene; type: ADME, organism-based; conditions: in vivo, 0.5 h; how it was run: as §2
[8] = test system: Mus musculus; assay: Biodistribution was measured in mice blood 2 minutes after intravenous injection of [125I]-labeled styrylbenzene.; type: ADME, organism-based; conditions: in vivo; how it was run: as §2
[9] = test system: Mus musculus; assay: Biodistribution was measured in mice heart 24 hours after intravenous injection of [125I]-labeled styrylbenzene.; type: ADME, organism-based; conditions: in vivo; how it was run: as §2
[10] = test system: Mus musculus; assay: Biodistribution was measured in mice heart 60 minutes after intravenous injection of [125I]-labeled styrylbenzene.; type: ADME, organism-based; conditions: in vivo, 1 h; how it was run: as §2
[11] = test system: Mus musculus; assay: Biodistribution was measured in mice spleen 2 minutes after intravenous injection of [125I]-labeled styrylbenzene.; type: ADME, organism-based; conditions: in vivo; how it was run: as §2
[12] = test system: Mus musculus; assay: Biodistribution was measured in mice blood 6 hours after intravenous injection of [125I]-labeled styrylbenzene.; type: ADME, organism-based; conditions: in vivo; how it was run: as §2
[13] = test system: Mus musculus; assay: Biodistribution was measured in mice muscle 30 minutes after intravenous injection of [125I]-labeled styrylbenzene.; type: ADME, organism-based, Muscle tissue; conditions: in vivo, 0.5 h; how it was run: as §2
[14] = test system: Mus musculus; assay: Biodistribution was measured in mice brain 2 minutes after intravenous injection of [125I]-labeled styrylbenzene; type: ADME, organism-based; conditions: in vivo, in the assay text read “thioflavin” for “styrylbenzene”; how it was run: as §2
[15] = test system: Mus musculus; assay: Biodistribution was measured in mice heart 6 hours after intravenous injection of [125I]-labeled styrylbenzene.; type: ADME, organism-based; conditions: in vivo; how it was run: as §2
[16] = test system: Mus musculus; assay: Biodistribution was measured in mice liver 2 minutes after intravenous injection of [125I]-labeled styrylbenzene.; type: ADME, organism-based; conditions: in vivo; how it was run: as §2
[17] = test system: Mus musculus; assay: Biodistribution was measured in mice skin 6 hours after intravenous injection of [125I]-labeled styrylbenzene.; type: ADME, organism-based, Zone of skin; conditions: in vivo; how it was run: as §2
[18] = test system: Mus musculus; assay: Biodistribution was measured in mice liver 30 minutes after intravenous injection of [125I]-labeled styrylbenzene.; type: ADME, organism-based; conditions: in vivo, 0.5 h; how it was run: as §2
[19] = test system: Mus musculus; assay: Biodistribution was measured in mice skin 60 minutes after intravenous injection of [125I]-labeled styrylbenzene.; type: ADME, organism-based, Zone of skin; conditions: in vivo, 1 h; how it was run: as §2
[20] = test system: Mus musculus; assay: Biodistribution was measured in mice brain 60 minutes after intravenous injection of [125I]-labeled styrylbenzene; type: ADME, organism-based; conditions: in vivo, 1 h; how it was run: as §2
[21] = test system: Mus musculus; assay: Biodistribution was measured in mice kidney 6 hours after intravenous injection of [125I]-labeled styrylbenzene.; type: ADME, organism-based; conditions: in vivo; how it was run: as §2
[22] = test system: Mus musculus; assay: Biodistribution was measured in mice lung 2 minutes after intravenous injection of [125I]-labeled styrylbenzene.; type: ADME, organism-based; conditions: in vivo; how it was run: as §2
[23] = test system: Mus musculus; assay: Biodistribution was measured in mice skin 30 minutes after intravenous injection of [125I]-labeled styrylbenzene.; type: ADME, organism-based, Zone of skin; conditions: in vivo, 0.5 h; how it was run: as §2
[24] = test system: Mus musculus; assay: Biodistribution was measured in mice heart 2 minutes after intravenous injection of [125I]-labeled styrylbenzene.; type: ADME, organism-based; conditions: in vivo; how it was run: as §2
[25] = test system: Mus musculus; assay: Biodistribution was measured in mice blood 60 minutes after intravenous injection of [125I]-labeled styrylbenzene.; type: ADME, organism-based; conditions: in vivo, 1 h; how it was run: as §2
[26] = test system: Mus musculus; assay: Biodistribution was measured in mice kidney 60 minutes after intravenous injection of [125I]-labeled styrylbenzene.; type: ADME, organism-based; conditions: in vivo, 1 h; how it was run: as §2
[27] = test system: Mus musculus; assay: Biodistribution was measured in mice blood 24 hours after intravenous injection of [125I]-labeled styrylbenzene.; type: ADME, organism-based; conditions: in vivo; how it was run: as §2
[28] = test system: Mus musculus; assay: Biodistribution was measured in mice muscle 2 minutes after intravenous injection of [125I]-labeled styrylbenzene.; type: ADME, organism-based, Muscle tissue; conditions: in vivo, in the assay text read “thioflavin” for “styrylbenzene”; how it was run: as §2
[29] = test system: Mus musculus; assay: Biodistribution was measured in mice heart 30 minutes after intravenous injection of [125I]-labeled styrylbenzene.; type: ADME, organism-based; conditions: in vivo, 0.5 h; how it was run: as §2
[30] = test system: Mus musculus; assay: Biodistribution was measured in mice spleen 60 minutes after intravenous injection of [125I]-labeled styrylbenzene.; type: ADME, organism-based; conditions: in vivo, 1 h; how it was run: as §1
[31] = test system: Mus musculus; assay: Biodistribution was measured in mice liver 6 hours after intravenous injection of [125I]-labeled styrylbenzene.; type: ADME, organism-based; conditions: in vivo, in the assay text read “thioflavin” for “styrylbenzene”; how it was run: as §2
[32] = test system: Mus musculus; assay: Biodistribution was measured in mice muscle 24 hours after intravenous injection of [125I]-labeled styrylbenzene.; type: ADME, organism-based, Muscle tissue; conditions: in vivo; how it was run: as §2
[33] = test system: Mus musculus; assay: Biodistribution was measured in mice kidney 24 hours after intravenous injection of [125I]-labeled styrylbenzene.; type: ADME, organism-based; conditions: in vivo; how it was run: as §2
[34] = test system: Mus musculus; assay: Biodistribution was measured in mice blood 30 minutes after intravenous injection of [125I]-labeled styrylbenzene.; type: ADME, organism-based; conditions: in vivo, 0.5 h; how it was run: as §2
[35] = test system: Mus musculus; assay: Biodistribution was measured in mice skin 2 minutes after intravenous injection of [125I]-labeled styrylbenzene.; type: ADME, organism-based, Zone of skin; conditions: in vivo; how it was run: as §2
[36] = test system: Mus musculus; assay: Biodistribution was measured in mice lung 60 minutes after intravenous injection of [125I]-labeled styrylbenzene.; type: ADME, organism-based; conditions: in vivo, 1 h; how it was run: as §2
[37] = test system: Mus musculus; assay: Biodistribution was measured in mice kidney 2 minutes after intravenous injection of [125I]-labeled styrylbenzene.; type: ADME, organism-based; conditions: in vivo; how it was run: as §2
[38] = test system: Mus musculus; assay: Biodistribution was measured in mice kidney 30 minutes after intravenous injection of [125I]-labeled styrylbenzene.; type: ADME, organism-based; conditions: in vivo, 0.5 h; how it was run: as §2
[39] = test system: Mus musculus; assay: Biodistribution was measured in mice liver 60 minutes after intravenous injection of [125I]-labeled styrylbenzene.; type: ADME, organism-based; conditions: in vivo, 1 h; how it was run: as §2
[40] = test system: Mus musculus; assay: Biodistribution was measured in mice brain 24 hours after intravenous injection of [125I]-labeled styrylbenzene; type: ADME, organism-based; conditions: in vivo, in the assay text read “thioflavin” for “styrylbenzene”; how it was run: as §2
[41] = test system: Mus musculus; assay: Biodistribution was measured in mice lung 24 hours after intravenous injection of [125I]-labeled styrylbenzene.; type: ADME, organism-based; conditions: in vivo, in the assay text read “thioflavin” for “styrylbenzene”; how it was run: as §2
[42] = target: T1, Amyloid-beta precursor protein (Homo sapiens, UniProt P05067); assay: Inhibition constant for aggregates of amyloid beta compared to [125I]IMSB
T1 sequence (P05067 whole entry): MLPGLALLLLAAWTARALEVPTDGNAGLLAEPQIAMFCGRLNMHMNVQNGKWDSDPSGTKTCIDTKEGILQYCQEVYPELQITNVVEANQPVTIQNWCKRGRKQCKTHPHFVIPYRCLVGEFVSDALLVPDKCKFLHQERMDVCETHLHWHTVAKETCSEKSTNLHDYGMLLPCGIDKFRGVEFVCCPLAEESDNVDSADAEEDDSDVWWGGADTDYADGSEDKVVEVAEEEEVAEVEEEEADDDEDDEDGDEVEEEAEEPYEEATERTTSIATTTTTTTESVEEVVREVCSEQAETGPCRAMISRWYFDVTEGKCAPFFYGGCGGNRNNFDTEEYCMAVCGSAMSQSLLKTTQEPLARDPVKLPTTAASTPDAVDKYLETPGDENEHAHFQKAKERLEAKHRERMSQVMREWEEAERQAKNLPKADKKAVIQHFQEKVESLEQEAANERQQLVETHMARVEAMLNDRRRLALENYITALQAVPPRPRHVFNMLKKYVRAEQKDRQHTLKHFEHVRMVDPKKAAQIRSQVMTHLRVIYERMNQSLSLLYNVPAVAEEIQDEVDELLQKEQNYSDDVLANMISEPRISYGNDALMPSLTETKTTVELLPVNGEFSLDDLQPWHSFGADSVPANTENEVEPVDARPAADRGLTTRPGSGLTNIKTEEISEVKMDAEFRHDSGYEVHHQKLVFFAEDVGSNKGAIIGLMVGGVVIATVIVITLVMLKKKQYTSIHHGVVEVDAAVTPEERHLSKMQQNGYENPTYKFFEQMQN
How it was run: (§3)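 Aβ(1-40) or Aβ(1-42) aggregated at 0.5 or 0.25 mg/mL respectively in pH 7.4 buffer (10 mM sodium phosphate, 1 mM EDTA), 37 °C, 36-42 h with shaking. Competition against ¹²⁵I radioligand with fibrils 10-50 nM (final), 10% EtOH, 1 mL. Incubation 3 h room temperature. Bound ligand collected by GF/B filtration, γ-counted. Ki by nonlinear regression. Mean ± SEM, three experiments in duplicate.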

[43] = test system: Mus musculus; assay: Biodistribution was measured in mice skin 24 hours after intravenous injection of [125I]-labeled styrylbenzene.; type: ADME, organism-based, Zone of skin; conditions: in vivo; how it was run: as §2
[44] = test system: Mus musculus; assay: Biodistribution was measured in mice spleen 24 hours after intravenous injection of [125I]-labeled styrylbenzene.; type: ADME, organism-based; conditions: in vivo
[45] = test system: Mus musculus; assay: Biodistribution was measured in mice spleen 6 hours after intravenous injection of [125I]-labeled thioflavin.; conditions: in vivo
[46] = test system: Mus musculus; assay: Biodistribution was measured in mice liver 24 hours after intravenous injection of [125I]-labeled styrylbenzene.; type: ADME, organism-based; conditions: in vivo; how it was run: as §2
[47] = target: T1, Amyloid-beta precursor protein; assay: Inhibition constant of compound on ligand binding to aggregates of Amyloid beta was measured by comparing with [125I]TZDM
How it was run: (§4)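 Aβ(1-40) or Aβ(1-42) peptide pre-aggregated at 0.5 or 0.25 mg/mL respectively in pH 7.4 buffer (10 mM sodium phosphate, 1 mM EDTA), 37 °C for 36-42 h with shaking. Fibrils (10-50 nM final) incubated with ¹²⁵I radioligand in 10% EtOH, 3 h at room temperature. Bound ligand separated by GF/B filtration and γ-counted. Ki from nonlinear regression. Three independent experiments, each in duplicate, mean ± SEM.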

[48] = target: T1, Amyloid-beta precursor protein; assay: Inhibition constant of compound on ligand binding to aggregates of Amyloid beta was measured by comparing with [125I]IMSB; how it was run: as §4
[49] = target: T1, Amyloid-beta precursor protein; assay: Inhibition constant for amyloid beta compared to [125I]TZDM; how it was run: as §3

SMILES: CN1CCN(c2ccc(-c3nc4ccc(I)cc4s3)cc2)CC1
- Dose/organ [1]: 0.87%
- Dose/organ [2]: 4.14%
- Dose/organ [3]: 6.65%
- Dose/organ [4]: 19.46%
- Dose/organ [5]: 1.15%
- Dose/organ [6]: 1.08%
- Dose/organ [7]: 1.59%
- Dose/organ [8]: 8.02%
- Dose/organ [9]: 0.08%
- Dose/organ [10]: 0.66%
- Dose/organ [11]: 0.89%
- Dose/organ [12]: 1.49%
- Dose/organ [13]: 18.82%
- Dose/organ [14]: 1.5%
- Dose/organ [15]: 0.22%
- Dose/organ [16]: 28.84%
- Dose/organ [17]: 3.17%
- Dose/organ [18]: 21.22%
- Dose/organ [19]: 5.63%
- Dose/organ [20]: 1.89%
- Dose/organ [21]: 3.62%
- Dose/organ [22]: 12.8%
- Dose/organ [23]: 6.07%
- Dose/organ [24]: 2.19%
- Dose/organ [25]: 4.16%
- Dose/organ [26]: 7.99%
- Dose/organ [27]: 0.41%
- Dose/organ [28]: 13.24%
- Dose/organ [29]: 0.69%
- Dose/organ [30]: 0.6%
- Dose/organ [31]: 5.79%
- Dose/organ [32]: 2.44%
- Dose/organ [33]: 1.15%
- Dose/organ [34]: 5.15%
- Dose/organ [35]: 4.06%
- Dose/organ [36]: 3.38%
- Dose/organ [37]: 6.46%
- Dose/organ [38]: 8.06%
- Dose/organ [39]: 17.2%
- Dose/organ [40]: 0.91%
- Dose/organ [41]: 0.44%
- pKi [42]: < 5.70
- Dose/organ [43]: 1.64%
- Dose/organ [44]: 0.08%
- Dose/organ [45]: 0.22%
- Dose/organ [46]: 3.05%

SMILES: O=C(O)c1cc(/N=N/c2ccc(-c3ccc(/N=N/c4ccc(O)c(C(=O)O)c4)cc3)cc2)ccc1O [CHRYSAMINE G]
- pKi [47]: < 5.70
- pKi [48]: 9.40
- pKi [49]: < 6.00
- pKi [42]: 9.85
